This note sets out measurements from ChEMBL document CHEMBL4665824, “Characterization and Discovery of a Selective Small-Molecule Modulator of Mitochondrial Complex I Targeting a Unique Binding Site” (J Med Chem, 2020).

Structures are written as SMILES. Calls of active or inactive are those of the source. The calls are words filed in the database; no cut-off is given here.

The species entered for data set [1] is Mus musculus. Put plainly: Binding affinity to purified C57BL/6 mouse cerebral cortex mitochondrial complex 1 assessed as labelling of IF site ( 49 kDa) sub unit at 10 uM in presence of ZCM-I-1 incubated for 45 mins under irradiation by SDS-PAGE analysis. The settings on record: Mitochondria. In short, it runs like this:
(§1)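 Preincubated with DMSO or competitor 45 min at 4 °C, then photoaffinity probe added for 30 min at 4 °C. Irradiated 365 nm, 10 min on ice, then run on SDS-PAGE. Read by in-gel fluorescence (488 nm excitation), or after streptavidin pull-down by silver stain. Three independent experiments.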

The species entered for data set [2] is Mus musculus. Nature of the data set: Binding affinity to purified C57BL/6 mouse cerebral cortex mitochondrial complex 1 assessed as labelling of 13 kDa sub unit at 10 uM in presence of ZCM-I-1 incubated for 45 mins under irradiation by SDS-PAGE analysis. The conditions noted are these: Mitochondria. In short, it runs like this:
as §1

Another data set deals with MC65. Put plainly: Inhibition of mitochondrial complex 1 in human MC65 cells assessed as protective potency concentration. Format: cell-based.
For data set [3], the species on record is Mus musculus. Put plainly: Binding affinity to purified C57BL/6 mouse cerebral cortex mitochondrial complex 1 assessed as labelling of 75 kDa sub unit at 10 uM in presence of ZCM-I-1 incubated for 45 mins under irradiation by SDS-PAGE analysis. The settings on record: Mitochondria. In short, it runs like this:
as §1

The species named for data set [4] is Mus musculus. Put plainly: Binding affinity to purified C57BL/6 mouse cerebral cortex mitochondrial complex 1 assessed as labelling of 51 kDa sub unit at 10 uM in presence of ZCM-I-1 incubated for 45 mins under irradiation by SDS-PAGE analysis. The conditions noted are these: Mitochondria. Put shortly: as §1
The species entered for data set [5] is Mus musculus. Nature of the data set: Binding affinity to purified C57BL/6 mouse cerebral cortex mitochondrial complex 1 assessed as labelling of 24 kDa sub unit at 10 uM in presence of ZCM-I-1 incubated for 45 mins under irradiation by SDS-PAGE analysis. The settings on record: Mitochondria. In short, it runs like this: as §1
The species entered for data set [6] is Mus musculus. Put plainly: Binding affinity to purified C57BL/6 mouse cerebral cortex mitochondrial complex 1 assessed as labelling of 24 kDa sub unit at 1 to 10 uM incubated for 45 mins under irradiation by SDS-PAGE analysis. The settings on record: Mitochondria, dose microM 1-10, time 45.0 min. Put shortly: as §1
Data set [7] is filed under the species Mus musculus. Nature of the data set: Binding affinity to purified C57BL/6 mouse cerebral cortex mitochondrial complex 1 assessed as labelling of 75 kDa sub unit at 10 uM in presence of FMN incubated for 45 mins under irradiation by SDS-PAGE analysis. The settings on record: Mitochondria. Put shortly:
as §1

The species entered for data set [8] is Mus musculus. Nature of the data set: Binding affinity to purified C57BL/6 mouse cerebral cortex mitochondrial complex 1 assessed as labelling of 51 kDa sub unit at 10 uM in presence of FMN incubated for 45 mins under irradiation by SDS-PAGE analysis. The settings on record: Mitochondria. Put shortly:
as §1

The species entered for data set [9] is Mus musculus. Put plainly: Binding affinity to purified C57BL/6 mouse cerebral cortex mitochondrial complex 1 assessed as labelling of 24 kDa sub unit at 10 uM in presence of IQ site inhibitor rotenone incubated for 45 mins under irradiation by SDS-PAGE analysis. The conditions noted are these: Mitochondria. In short, it runs like this: as §1
For data set [10], the species on record is Mus musculus. Put plainly: Binding affinity to purified C57BL/6 mouse cerebral cortex mitochondrial complex 1 assessed as labelling of 75 kDa sub unit at 1 to 10 uM incubated for 45 mins under irradiation by SDS-PAGE analysis. The settings on record: Mitochondria, dose microM 1-10, time 45.0 min. In short, it runs like this:
as §1

Data set [11] is described as follows: Drug localization in mitochondria human MC65 cells at 3 uM incubated for 3.5 hrs by immunocytochemistry. Format: ADME. The settings on record: mc65, 3.5 h. In short, it runs like this: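 MC65 cells plated 24 h on poly-D-lysine coverslips, given 3 μM probe for 3.5 h, then MitoTracker Red (300 nM) for 30 min. Fixed in 4% formaldehyde 15 min, DAPI-stained, mounted. Imaged by confocal microscopy (63x/1.40 oil) and analysed for colocalization coefficients.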

For data set [12], the species on record is Mus musculus. Nature of the data set: Binding affinity to purified C57BL/6 mouse cerebral cortex mitochondrial complex 1 assessed as labelling of 24 kDa sub unit at 10 uM in presence of NADH incubated for 45 mins under irradiation by SDS-PAGE analysis. The settings on record: Mitochondria. Put shortly:
as §1

Data set [13] can be described thus: Drug localization in mitochondria mouse cortical neuron at 25 uM incubated for 4 hrs by immunocytochemistry. Format: ADME. The conditions noted are these: cortical neurone. Put shortly:
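Mouse primary cortical neurons (E15.5 C57BL/6J cortex, DIV 10–12; cytarabine 1 μM from DIV 3–6) given 25 μM probe for 4 h, then Mitotracker Red CMXRos (25 nM) for 30 min. Washed by half-media exchanges with phenol-red-free medium. Imaged live by confocal microscopy, 63x/1.4 NA oil objective.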

For data set [14], the species on record is Mus musculus. Put plainly: Binding affinity to purified C57BL/6 mouse cerebral cortex mitochondrial complex 1 assessed as labelling of 75 kDa sub unit at 10 uM in presence of IQ site inhibitor rotenone incubated for 45 mins under irradiation by SDS-PAGE analysis. The settings on record: Mitochondria. Put shortly: as §1
The species entered for data set [15] is Mus musculus. Nature of the data set: Binding affinity to purified C57BL/6 mouse cerebral cortex mitochondrial complex 1 assessed as labelling of 49 kDa sub unit at 10 uM in presence of IQ site inhibitor rotenone incubated for 45 mins under irradiation by SDS-PAGE analysis. The conditions noted are these: Mitochondria. Put shortly: as §1
Data set [16] is filed under the species Mus musculus. Put plainly: Binding affinity to purified C57BL/6 mouse cerebral cortex mitochondrial complex 1 assessed as labelling of 49 kDa sub unit at 10 uM in presence of NADH incubated for 45 mins under irradiation by SDS-PAGE analysis. The conditions noted are these: Mitochondria. In short, it runs like this: as §1
The species entered for data set [17] is Mus musculus. Nature of the data set: Inhibition of mitochondrial complex 1 in permeabilized mouse brain mitochondria assessed as reduction in ROS production at 1 uM incubated for 1 hr after TC removal by Amplex Red and horseradish peroxidase based assay.
The species entered for data set [18] is Mus musculus. Nature of the data set: Binding affinity to purified C57BL/6 mouse cerebral cortex mitochondrial complex 1 assessed as labelling of IF site ( 49 kDa) sub unit at 1 to 10 uM incubated for 45 mins under irradiation by SDS-PAGE analysis. The settings on record: Mitochondria, dose microM 1-10, time 45.0 min. Put shortly:
as §1

For data set [19], the species on record is Mus musculus. Nature of the data set: Binding affinity to purified C57BL/6 mouse cerebral cortex mitochondrial complex 1 assessed as labelling of 49 kDa sub unit at 10 uM in presence of FMN incubated for 45 mins under irradiation by SDS-PAGE analysis. The settings on record: Mitochondria. Put shortly:
as §1

For data set [20], the species on record is Mus musculus. Put plainly: Binding affinity to purified C57BL/6 mouse cerebral cortex mitochondrial complex 1 assessed as labelling of 13 kDa sub unit at 10 uM in presence of FMN incubated for 45 mins under irradiation by SDS-PAGE analysis. The settings on record: Mitochondria. Put shortly:
as §1

For data set [21], the species on record is Mus musculus. Put plainly: Binding affinity to purified C57BL/6 mouse cerebral cortex mitochondrial complex 1 assessed as labelling of 24 kDa sub unit at 10 uM in presence of FMN incubated for 45 mins under irradiation by SDS-PAGE analysis. The conditions noted are these: Mitochondria. In short, it runs like this:
as §1

The species named for data set [22] is Mus musculus. Put plainly: Binding affinity to purified C57BL/6 mouse cerebral cortex mitochondrial complex 1 assessed as labelling of 13 kDa sub unit at 10 uM in presence of IQ site inhibitor rotenone incubated for 45 mins under irradiation by SDS-PAGE analysis. The settings on record: Mitochondria. Put shortly:
as §1

For data set [23], the species on record is Mus musculus. Put plainly: Binding affinity to purified C57BL/6 mouse cerebral cortex mitochondrial complex 1 assessed as labelling of 51 kDa sub unit at 1 to 10 uM incubated for 45 mins under irradiation by SDS-PAGE analysis. The settings on record: Mitochondria, dose microM 1-10, time 45.0 min. Put shortly:
as §1

For data set [24], the species on record is Mus musculus. Put plainly: Binding affinity to purified C57BL/6 mouse cerebral cortex mitochondrial complex 1 assessed as labelling of 51 kDa sub unit at 10 uM in presence of NADH incubated for 45 mins under irradiation by SDS-PAGE analysis. The settings on record: Mitochondria. In short, it runs like this: as §1
Data set [25] is filed under the species Mus musculus. Nature of the data set: Binding affinity to purified C57BL/6 mouse cerebral cortex mitochondrial complex 1 assessed as labelling of 13 kDa sub unit at 10 uM in presence of NADH incubated for 45 mins under irradiation by SDS-PAGE analysis. The settings on record: Mitochondria. In short, it runs like this:
as §1

Data set [26] is filed under the species Mus musculus. Nature of the data set: Binding affinity to purified C57BL/6 mouse cerebral cortex mitochondrial complex 1 assessed as labelling of 51 kDa sub unit at 10 uM in presence of IQ site inhibitor rotenone incubated for 45 mins under irradiation by SDS-PAGE analysis. The conditions noted are these: Mitochondria. In short, it runs like this: as §1

For data set [27], the species on record is Mus musculus. Nature of the data set: Binding affinity to purified C57BL/6 mouse cerebral cortex mitochondrial complex 1 assessed as labelling of 75 kDa sub unit at 10 uM in presence of NADH incubated for 45 mins under irradiation by SDS-PAGE analysis. The settings on record: Mitochondria. Put shortly:
as §1

For data set [28], the species on record is Mus musculus. Nature of the data set: Binding affinity to purified C57BL/6 mouse cerebral cortex mitochondrial complex 1 assessed as labelling of 13 kDa sub unit at 1 to 10 uM incubated for 45 mins under irradiation by SDS-PAGE analysis. The conditions noted are these: Mitochondria, dose microM 1-10, time 45.0 min. In short, it runs like this: as §1

In the case of `COc1ccc2[nH]cc(CCNC(=O)C(CCC3(CCc4cn(CCOCCOCCNC(=O)CCCCC5SCC6NC(=O)NC65)nn4)N=N3)C(=O)CCc3ccc(O)cc3)c2c1` (centres undefined), the outcome in the data set filed under Mus musculus [1], in the data set filed under Mus musculus [2], in the data set listed under Mus musculus [3], in the data set listed under Mus musculus [4] and in the data set filed under Mus musculus [5] was inactive. Further, in the data set on MC65, the INH is greater than 3 nM.

With `COc1ccc2[nH]cc(CCNC(=O)C(CCC3(CCc4cn(CCCNc5ccc([N+](=O)[O-])c6nonc56)nn4)N=N3)C(=O)CCc3ccc(O)cc3)c2c1` (centres undefined), the result in the data set listed under Mus musculus [1], in the data set filed under Mus musculus [7], in the data set listed under Mus musculus [8], in the data set listed under Mus musculus [12], in the data set listed under Mus musculus [2] and in the data set listed under Mus musculus [16] was inactive. The result in the data set listed under Mus musculus [19], in the data set listed under Mus musculus [20], in the data set listed under Mus musculus [21], in the data set listed under Mus musculus [24], in the data set listed under Mus musculus [25] and in the data set listed under Mus musculus [27] was inactive. Moreover, the outcome in the data set listed under Mus musculus [4] and in the data set listed under Mus musculus [5] was inactive. In addition, the outcome in the data set filed under Mus musculus [6], in the data set listed under Mus musculus [9], in the data set filed under Mus musculus [10], in the data set listed under Mus musculus [14], in the data set listed under Mus musculus [15] and in the data set filed under Mus musculus [18] was Active. The outcome in the data set filed under Mus musculus [22], in the data set listed under Mus musculus [23], in the data set listed under Mus musculus [26] and in the data set listed under Mus musculus [28] was Active. Moreover, the Drug uptake result in data set [11] and in [13] was “Active” throughout. In addition, the INH in the data set on MC65 worked out at 96.8 nM. For the same compound, the inhibition entry in the data set filed under Mus musculus [17] is “inactive”.
